In the library only some 4.2% were active in any assay of this set; here they are far more common.
CHO parental Ca: ATP-evoked calcium signal inhibitors, parental CHO, primary screen, counter-screen for OX1R antagonist project, cell-based, fluorescence, Fluo-8 calcium dye | parental CHO-K1, ATP-induced calcium, Fluo-8 fluorescence | inhibition, % at 5.6 µM | 0.63% of 330,000 active | AID 463079, 2010;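 active = inhibition above that plate's mean sample inhibition plus 3 SD, cut at about 26% in these data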
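material = parental CHO cells | also added = ATP as calcium-mobilizing challenge | dosing = single point at 5.6 µM | detection = intracellular calcium via Fluo-8 no-wash fluorescent dye | read-out = % inhibition | benchmarks = low control ATP plus DMSO, high control DMSO only | repeats = one well per compound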
TAAR1 agonist: human TAAR1 agonists, primary screen, Fluo-8 calcium fluorescence, CHO RD-HGA16 cells; Trace amine-associated receptor 1 (Homo sapiens), Q96RJ0; activation, % at 3 µM; vehicle wells 0%, saturating PEA agonist 100%; 0.99% of 360,000 active; AID 624467, 2012;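 active = activation above the mean activation of all test compounds in the run plus 3 SD, cut at about 38% in these data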
Target sequence (Q96RJ0 whole entry, looked up): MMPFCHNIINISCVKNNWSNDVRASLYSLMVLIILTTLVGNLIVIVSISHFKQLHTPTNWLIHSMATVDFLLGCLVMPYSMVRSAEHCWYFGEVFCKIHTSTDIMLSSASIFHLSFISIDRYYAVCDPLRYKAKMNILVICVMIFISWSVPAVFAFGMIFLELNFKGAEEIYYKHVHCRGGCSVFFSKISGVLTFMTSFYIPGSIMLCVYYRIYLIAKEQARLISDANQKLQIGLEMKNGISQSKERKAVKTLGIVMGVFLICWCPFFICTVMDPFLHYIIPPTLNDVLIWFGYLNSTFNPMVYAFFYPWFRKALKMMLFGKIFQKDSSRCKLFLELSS
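Benchmarks: low control DMSO, high control PEA (EC100); System: CHO RD-HGA16 cells carrying human TAAR1 plus Gα16; Detection: Fluo-8 fluorescence, 5 s baseline then 140 s kinetic read; Schedule: 17-24 h plating, Fluo-8 75 min 37 °C, 30 min RT; Read-out basis: % activation from peak over basal fluorescence ratio, DMSO-to-PEA scaled.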
TAAR1 antag: human TAAR1 antagonists, primary screen, Fluo-8 calcium fluorescence, CHO RD-HGA16 cells | Trace amine-associated receptor 1 (Homo sapiens), Q96RJ0 | antagonist | inhibition, % at 3 µM | 1.5% of 360,000 active;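 active = inhibition above a per-plate cutoff, the mean inhibition of test compounds on that plate plus 3 SD, cut at about 49% in these data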
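Test system: hTAAR1-expressing CHO RD-HGA16 cells, Gα16-coupled; Probe or stimulus: EC80 β-phenethylamine stimulus; Compound dosing: single nominal final test compound concentration of 3 µM; Timing: 140 s kinetic read after compound, 140 s after agonist; Signal: Fluo-8 calcium-sensitive fluorescence; Measure: % inhibition of agonist calcium response; Controls: DMSO and EC80 PEA controls.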
GalR3 antagonist: GalR3 antagonists in HEK293 cells, primary screen, cell-based, fluorescence readout; Galanin receptor type 3 (Homo sapiens), O60755; HEK293 GalR3-CNG cAMP membrane potential fluorescence; galR3 body fused to GalR1 C-terminus; inhibition, % at 3 µM; 0.44% of 360,000 active; AID 651719, 2012;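 active = inhibition above the screen-wide average plus 3 SD, cut at about 13% in these data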;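 note: forskolin and galanin both at EC90 stimulate the cells; cAMP rise reported by CNG channel membrane potential dye signal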
OX1R antag-1: antagonists of human orexin 1 receptor (OX1R). OX1R-expressing cells, FRET antagonist read-out. inhibition, % at 6.6 µM. 1.8% of 330,000 active. Orexin/Hypocretin receptor type 1 (Homo sapiens), O43613; in the data active = inhibition mostly above about 38%, no sharp cut-off; inactive = mostly below about 40%
Target sequence (O43613 whole entry, looked up): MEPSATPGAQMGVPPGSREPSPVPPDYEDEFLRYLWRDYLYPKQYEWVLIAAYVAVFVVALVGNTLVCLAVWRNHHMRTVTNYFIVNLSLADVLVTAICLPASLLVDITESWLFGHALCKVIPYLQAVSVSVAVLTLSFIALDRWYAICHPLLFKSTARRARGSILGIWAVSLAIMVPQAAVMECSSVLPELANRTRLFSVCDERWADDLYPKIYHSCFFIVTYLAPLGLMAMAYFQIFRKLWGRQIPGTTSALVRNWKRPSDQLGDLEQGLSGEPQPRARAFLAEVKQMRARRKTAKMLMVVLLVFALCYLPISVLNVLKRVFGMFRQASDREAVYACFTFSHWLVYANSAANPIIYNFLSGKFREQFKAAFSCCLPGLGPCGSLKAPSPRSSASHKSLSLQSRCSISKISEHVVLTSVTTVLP
OX1R antag-2: OX1R (HCRTR1) antagonists, primary screen, fluorescence, CHO/OX1R cells, Fluo-8 calcium, orexin A | Orexin/Hypocretin receptor type 1 (Homo sapiens), O43613 | Fluo-8 calcium fluorescence | inhibition, % at 5 µM | 0.43% of 330,000 active;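 active = inhibition above its plate's threshold, mean inhibition of all tested compounds on the plate plus 3 SD, cut at about 37% in these data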
TAAR1 ag conf: human TAAR1 agonists, retest of hits, confirmation, Fluo-8 calcium fluorescence, CHO RD-HGA16 cells. shares compounds with TAAR1 agonist. 82% of 2,400 active. scaled: DMSO 0%, maximal phenethylamine 100%. activation, % at 3 µM;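 active = activation above a cutoff set at the run's mean compound activation plus 3 SD, cut at about 39% in these data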
Ga16 nonsel ag: nonselective calcium mobilization agonists, CHO-Ga16 cells, counter-screen for hTAAR1 agonist project, cell-based, fluorescence, CHO-Ga16 parental line. 50% of 2,400 active. shares compounds with TAAR1 agonist. AID 651787, 2012. Fluo-8 calcium fluorescence; normalized to maximal ATP response, DMSO zero. activation, % at 3 µM;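 active = activation above the run cutoff, the mean activation over all tested wells plus 3 SD, cut at about 12% in these data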
TAAR1 desensitize: TAAR1 desensitization by agonist hits, confirmation, counter-screen for TAAR1 agonist project, cell-based, fluorescence, tachyphylaxis; shares compounds with TAAR1 agonist; CHO RD-HGA16 hTAAR1, Fluo-8 calcium, beta-PEA response inhibition; inhibition, % at 3 µM; 46% of 2,400 active; AID 651951, 2012;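 active = inhibition above the run cutoff, the mean inhibition of all test compounds plus 3 SD, cut at about 49% in these data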;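 note: beta-PEA stimulus applied at its EC80; loss of beta-PEA calcium signal after compound pretreatment read as receptor desensitization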
Ga16 antag count: inhibition of ATP-evoked calcium response in CHO-Ga16 cells, counter-screen for TAAR1 agonist project, cell-based, fluorescence; shares compounds with TAAR1 agonist; CHO-Ga16 ATP-induced calcium, Fluo-8 fluorescence; inhibition, % at 3 µM; 39% of 2,400 active; AID 651952, 2012;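 active = inhibition above the plate's mean compound inhibition plus 3 SD, computed per plate, cut at about 22% in these data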
Hits are given with their value.

For CC1(c2ccc(OC(F)F)cc2)NC(=O)N(CC(=O)Nc2cccnc2Cl)C1=O (stereo not drawn) the results were CHO parental Ca inactive, TAAR1 agonist 129, TAAR1 antag 73, GalR3 antagonist inactive, OX1R antag-1 inactive, OX1R antag-2 inactive, TAAR1 ag conf 131, Ga16 nonsel ag 86, TAAR1 desensitize 78 and Ga16 antag count 40.
`O=C(CSc1nc(=O)n2cc(Cl)ccc2n1)NCCc1ccccc1` gave CHO parental Ca inactive, TAAR1 agonist 50, TAAR1 antag inactive, GalR3 antagonist inactive, OX1R antag-1 inactive, OX1R antag-2 inactive, TAAR1 ag conf 68, Ga16 nonsel ag inactive, TAAR1 desensitize inactive and Ga16 antag count inactive.
O=C(NCCCN1CCCCCC1)C1CCCN(S(=O)(=O)c2cccc3nsnc23)C1 (stereo not drawn) was read as CHO parental Ca inactive, TAAR1 agonist inactive, TAAR1 antag inactive, GalR3 antagonist inactive, OX1R antag-1 inactive and OX1R antag-2 inactive.
`O=C(COCC(=O)N/N=C/c1ccc(F)cc1)N/N=C/c1ccc(F)cc1` gave CHO parental Ca inactive, TAAR1 agonist 54, TAAR1 antag inactive, GalR3 antagonist inactive, OX1R antag-1 inactive, OX1R antag-2 inactive, TAAR1 ag conf 66, Ga16 nonsel ag inactive, TAAR1 desensitize inactive and Ga16 antag count inactive.
Screening O=C(O)/C=C/C(=O)NCCCc1ccccc1 returned CHO parental Ca inactive, TAAR1 agonist 74, TAAR1 antag inactive, GalR3 antagonist inactive, OX1R antag-1 inactive, OX1R antag-2 inactive, TAAR1 ag conf 103, Ga16 nonsel ag inactive, TAAR1 desensitize 78 and Ga16 antag count inactive.
CC(=O)Nc1ccc(NC(=O)C(=O)NCC(c2ccco2)N2CCc3ccccc3C2)cc1 (stereo not drawn) was read as CHO parental Ca 49, TAAR1 agonist 78, TAAR1 antag inactive, GalR3 antagonist inactive, OX1R antag-1 inactive, OX1R antag-2 inactive, TAAR1 ag conf 93, Ga16 nonsel ag inactive, TAAR1 desensitize inactive and Ga16 antag count inactive.
`COC(=O)CSc1nnc(-c2ccc(S(=O)(=O)N3CCCCC3)cc2)o1` gave CHO parental Ca inactive, TAAR1 agonist inactive, TAAR1 antag inactive, GalR3 antagonist inactive, OX1R antag-1 inactive and OX1R antag-2 inactive.
O=C(OC(c1ccccc1)c1nccc2ccccc12)c1cccc([N+](=O)[O-])c1 (stereo not drawn) was read as CHO parental Ca inactive, TAAR1 agonist inactive, TAAR1 antag inactive, GalR3 antagonist inactive, OX1R antag-1 inactive and OX1R antag-2 inactive.
For CCOC(=O)/C=C/c1cccc(OC)c1O the results were TAAR1 agonist inactive, TAAR1 antag inactive and GalR3 antagonist inactive.
Screening Cc1cc(C(=O)NCc2cccs2)cs1 returned CHO parental Ca inactive, OX1R antag-1 inactive and OX1R antag-2 inactive.
CCOC(=O)C1=CCC2C(=O)N(C3CCCCC3)C(=O)C12 (stereo not drawn) was read as TAAR1 agonist inactive, TAAR1 antag inactive and GalR3 antagonist inactive.
Screening Cc1cc(C)nc(N2N=C(CSc3ccc(Cl)cc3)CC2=O)n1 returned CHO parental Ca inactive, TAAR1 agonist inactive, TAAR1 antag inactive, GalR3 antagonist inactive, OX1R antag-1 inactive and OX1R antag-2 inactive.
Screening COc1cc2[nH]c(=O)n(Cc3ccc(C(=O)N4CCC(N5CCCCC5)CC4)cc3)c(=O)c2cc1OC returned CHO parental Ca inactive, OX1R antag-1 inactive and OX1R antag-2 inactive.
`O=C(NCc1ccc(Cl)cc1)c1cc(-c2ccco2)on1` gave CHO parental Ca inactive, TAAR1 agonist inactive, TAAR1 antag inactive, GalR3 antagonist inactive, OX1R antag-1 inactive and OX1R antag-2 inactive.
For Cn1c(-c2ccc3c(c2)OCO3)cnc1NC(=O)CCC(=O)NCCc1ccccc1 the results were CHO parental Ca inactive, TAAR1 agonist 47, TAAR1 antag inactive, GalR3 antagonist inactive, OX1R antag-1 inactive, OX1R antag-2 inactive, TAAR1 ag conf 40, Ga16 nonsel ag inactive, TAAR1 desensitize inactive and Ga16 antag count inactive.
COc1cccc(Cn2cccc(NC(=O)NC3CCCCC3)c2=O)c1 was read as CHO parental Ca inactive, TAAR1 agonist 51, TAAR1 antag inactive, GalR3 antagonist inactive, OX1R antag-1 inactive, OX1R antag-2 inactive, TAAR1 ag conf inactive, Ga16 nonsel ag 17, TAAR1 desensitize inactive and Ga16 antag count inactive.
Screening CCOC(=O)N1CCC(NC(=O)c2cnn3c(C(F)(F)F)cc(-c4cccc(OC)c4)nc23)CC1 returned CHO parental Ca inactive, TAAR1 agonist 71, TAAR1 antag inactive, GalR3 antagonist inactive, OX1R antag-1 inactive, OX1R antag-2 inactive, TAAR1 ag conf inactive, Ga16 nonsel ag inactive, TAAR1 desensitize inactive and Ga16 antag count inactive.
Screening O=C(CCS(=O)(=O)c1ccc2c(c1)NC(=O)CS2)NCCc1ccccc1 returned CHO parental Ca inactive, TAAR1 agonist 68, TAAR1 antag inactive, GalR3 antagonist inactive, OX1R antag-1 inactive, OX1R antag-2 inactive, TAAR1 ag conf 68, Ga16 nonsel ag inactive, TAAR1 desensitize inactive and Ga16 antag count inactive.
O=C(NCc1ccco1)c1ccc(C(=O)NCc2ccco2)cc1 was read as TAAR1 agonist inactive, TAAR1 antag inactive and GalR3 antagonist inactive.
`Cc1ccc(S(=O)(=O)N2CCN(C(=O)CCCOc3ccc(Cl)cc3C)CC2)cc1` gave CHO parental Ca inactive, TAAR1 agonist inactive, TAAR1 antag inactive, GalR3 antagonist inactive, OX1R antag-1 inactive and OX1R antag-2 inactive.

High-throughput results from PubChem BioAssay.
